Assays:
LNCaP = experiment: Cytotoxicity against human LNcaP cells after 48 hrs by SRB assay; assay type: functional; conditions: for CC50: read-out: LC50 (the source's name)
Summary of the method: (§1)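 Cells grown in RPMI 1640 with 10% FBS and penicillin/streptomycin at 37 °C and 5% CO₂, trypsinized, then seeded at 5 × 10³/well. After 18 h drug-free attachment, samples in DMSO/EtOH/PBS (0.5:0.5:99) were added for 48 h continuous exposure. Cells were fixed with cold TCA (1 h, 4 °C) and stained with SRB (10 min). Tris-solubilized stain read at 490 nm. Triplicate wells, mean ± SD; GI₅₀ derived.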

HeLa = experiment: Cytotoxicity against human HeLa cells after 48 hrs by SRB assay; assay type: functional; conditions: for CC50: read-out: LC50 (the source's name); summary of the method: as §1
[1] = Cytotoxicity against human HeLa-APL cells after 48 hrs by SRB assay; assay type: functional; summary of the method: as §1
LoVo = experiment: Cytotoxicity against human LoVo cells after 48 hrs by SRB assay; assay type: functional; conditions: for CC50: read-out: LC50 (the source's name)
HT-29 = experiment: Cytotoxicity against human HT29 cells after 48 hrs by SRB assay; assay type: functional, cell-based; conditions: Homo sapiens, HT-29, 48 h; read-out: LC50 (the source's name); summary of the method: as §1
K562 = experiment: Cytotoxicity against human K562 cells after 48 hrs by SRB assay; assay type: functional; conditions: K562, 48 h; for CC50: read-out: LC50 (the source's name); summary of the method: as §1
DU-145 = experiment: Cytotoxicity against human DU145 cells after 48 hrs by SRB assay; assay type: functional, cell-based; conditions: Homo sapiens, DU-145, 48 h; for CC50: read-out: LC50 (the source's name); summary of the method: as §1
[2] = Cytotoxicity against human IGROV-ET cells after 48 hrs by SRB assay; assay type: functional; conditions: for CC50: read-out: LC50 (the source's name); summary of the method: as §1
SK-BR-3 = experiment: Cytotoxicity against human SKBR3 cells after 48 hrs by SRB assay; assay type: functional; conditions: SK-BR-3, 48 h; for CC50: read-out: LC50 (the source's name); summary of the method: as §1
PANC-1 = experiment: Cytotoxicity against human PANC1 cells after 48 hrs by SRB assay; assay type: functional; conditions: PANC-1, 48 h, read-out: LC50 (the source's name); summary of the method: as §1
SK-MEL-28 = experiment: Cytotoxicity against human SK-MEL-28 cells after 48 hrs by SRB assay; assay type: functional, cell-based; conditions: Homo sapiens, SK-MEL-28, 48 h; for CC50: read-out: LC50 (the source's name); summary of the method: as §1
A549 = experiment: Cytotoxicity against human A549 cells after 48 hrs by SRB assay; assay type: functional, cell-based; conditions: Homo sapiens, A549, 48 h; summary of the method: as §1
[3] = Cytotoxicity against human IGROV cells after 48 hrs by SRB assay; assay type: functional; conditions: for CC50: read-out: LC50 (the source's name); summary of the method: as §1

| SMILES | GI50 (LNCaP) [nM] | TGI (LNCaP) [nM] | CC50 (LNCaP) [nM] | CC50 (HeLa) [nM] | LC50 (concentration giving 50% net cell kill) [1] [nM] | CC50 (LoVo) [nM] | CC50 (HT-29) [nM] | CC50 (K562) [nM] | CC50 (DU-145) [nM] | CC50 [2] [nM] | CC50 (SK-BR-3) [nM] | CC50 (PANC-1) [nM] | CC50 (SK-MEL-28) [nM] | LC50 (A549) [nM] | CC50 [3] [nM] | also measured |
| --- | --- | --- | --- | --- | --- | --- | --- | --- | --- | --- | --- | --- | --- | --- | --- | --- |
| C/C=C1\NC(=O)[C@H](Cc2ccccc2)NC(=O)[C@@H](C(C)C)NC(=O)[C@@H]([C@H](C)CC)NC(=O)[C@H](NC(=O)[C@H](NC(=O)[C@H](CCCN)NC(=O)[C@H]2CCCN2C(=O)[C@H](NC(=O)[C@H](C)NC(=O)[C@@H](NC(=O)[C@H](NC(=O)CCCC(C)C)C(C)C)[C@@H](C)O)C(C)C)[C@H](C)CC)[C@H](C)OC(=O)[C@H](C(C)C)NC1=O | 2800 | 3300 | 1570 | 1060 | 1350 | 2990 | 665 | 2480 | 1680 | 599 | 2170 | 2580 | 1470 | 1940 | 533 | GI50 (HeLa): 3100 nM; TGI (HeLa): 2830 nM; GI50 [1]: 3270 nM; TGI [1]: 3100 nM; GI50 (LoVo): 2680 nM; TGI (LoVo): 2830 nM; GI50 (K562): 4320 nM; TGI (K562): 4930 nM; TGI (DU-145): 3870 nM; GI50 (DU-145; read-out: GI50): 3900 nM; GI50 [2]: 863 nM; GI50 ([2]; read-out: GI50): 1250 nM; TGI (SK-BR-3): 2960 nM; GI50 (SK-BR-3; read-out: GI50): 3250 nM; TGI (SK-MEL-28): 3070 nM; GI50 (SK-MEL-28; read-out: GI50): 3450 nM; TGI (A549): 4310 nM; GI50 (A549; read-out: GI50): 3730 nM; GI50 [3]: 934 nM; GI50 ([3]; read-out: GI50): 2000 nM |
| C/C=C1\NC(=O)[C@H](Cc2ccccc2)NC(=O)[C@@H](C(C)C)NC(=O)[C@@H]([C@H](C)CC)NC(=O)[C@H](NC(=O)[C@H](NC(=O)[C@H](CCCN)NC(=O)[C@H]2CCCN2C(=O)[C@H](NC(=O)[C@H](CCC(N)=O)NC(=O)[C@@H](NC(=O)[C@H](NC(=O)CCCC(C)C)C(C)C)[C@@H](C)O)C(C)C)[C@H](C)CC)[C@H](C)OC(=O)[C@H](C(C)C)NC1=O | 3120 | 3170 | 1510 | 1020 | 1300 | 4690 | 869 | 2390 | 1620 | 689 | 2720 | 2480 | 1410 | 1870 | 619 | – |
| C/C=C1\NC(=O)[C@H](Cc2ccccc2)NC(=O)[C@@H](C(C)C)NC(=O)[C@@H]([C@H](C)CC)NC(=O)[C@H](NC(=O)[C@H](NC(=O)[C@H](CCCN)NC(=O)[C@H]2CCCN2C(=O)[C@H](NC(=O)[C@@H]2CCCN2C(=O)[C@@H](NC(=O)[C@H](NC(=O)CCCC(C)C)C(C)C)[C@@H](C)O)C(C)C)[C@H](C)CC)[C@H](C)OC(=O)[C@H](C(C)C)NC1=O | 347 | 3240 | 1540 | 1040 | 1320 | 4790 | 887 | 2440 | 1650 | 703 | 2780 | 2540 | 1440 | 1910 | 632 | – |
| C/C=C1\NC(=O)[C@H](Cc2ccccc2)NC(=O)[C@@H](C(C)C)NC(=O)[C@@H]([C@H](C)CC)NC(=O)[C@H](NC(=O)[C@H](NC(=O)[C@H](CCCN)NC(=O)[C@H]2CCCN2C(=O)[C@H](NC(=O)[C@@H](NC(=O)[C@@H](NC(=O)[C@H](NC(=O)CCCNC(=N)N)C(C)C)[C@@H](C)O)C(C)C)C(C)C)[C@H](C)CC)[C@H](C)OC(=O)[C@H](C(C)C)NC1=O | 3930 | 3200 | 1520 | 1030 | 1310 | 4740 | 877 | 2410 | 1630 | 695 | 2750 | 2510 | 1430 | 1890 | 624 | – |

— ChEMBL document CHEMBL1156597, “Structure-activity relationship of kahalalide F synthetic analogues” (J Med Chem, 2008)
